Hits are enriched below; roughly 1.7% of the tested compounds scored in any of these assays.
IDE inh: human IDE inhibitors in live cells, primary screen, fluorescence polarization, HEK cells, FAbetaB substrate; FAbetaB cleavage; 320,000 compounds, 0.41% hits; Insulin-degrading enzyme (Homo sapiens), P14735; inhibition, % at 5.59 µM; AID 434962, 2010;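 active means percent inhibition above the average of all tested compounds plus 3 SD, set per screening campaign, cut at about 16% in these data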;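 further: IDE supplied by intact live HEK cells; FP after avidin binding of uncleaved biotin substrate so inhibition keeps polarization high; 0% = DMSO wells and 100% = 60 µM reference IDE inhibitor Ii1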
IDE cell activ: human IDE activators in live cells, primary screen, fluorescence polarization, HEK cells, FAbeta-B substrate; Insulin-degrading enzyme (Homo sapiens), P14735; FAbeta-B cleavage; 0% vehicle, 100% cell-free pure enzyme wells; activation, % at 5.96 µM; 340,000 compounds, 0.073% hits;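 active means activation above the mean of all tested compounds plus 3 SD, set per screening campaign, cut at about 17% in these data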
CSN inh: inhibitors of CSN-mediated cullin deneddylation, primary screen, biochemical, fluorescence polarization, uHTS; 360,000 compounds, 0.38% hits; AID 651999, 2013; inhibition, % at 12.5 µM; COP9 signalosome complex subunit 5 (Homo sapiens), Q92905; Purified CSN, SCF-Nedd8-OG deneddylation;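 active means pattern-corrected inhibition above about 35%, with an unprinted fluorescence ratio check between 0.5 and 1.5, limit read from the data, passing the limit was not always enough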;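 further: 0% = enzyme with substrate and 100% = substrate without enzyme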
Target sequence (Q92905 whole entry, looked up, one chain of several): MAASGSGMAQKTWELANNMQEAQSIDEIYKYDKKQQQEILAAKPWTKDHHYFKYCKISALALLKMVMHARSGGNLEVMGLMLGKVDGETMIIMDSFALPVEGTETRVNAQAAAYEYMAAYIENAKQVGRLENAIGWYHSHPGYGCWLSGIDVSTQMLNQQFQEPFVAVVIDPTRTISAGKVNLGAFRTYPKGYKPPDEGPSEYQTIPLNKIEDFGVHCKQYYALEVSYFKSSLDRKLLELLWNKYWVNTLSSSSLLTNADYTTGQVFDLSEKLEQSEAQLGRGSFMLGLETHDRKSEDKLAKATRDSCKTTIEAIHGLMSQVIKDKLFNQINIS
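assay system = purified human Csn5 enzyme expressed in HEK293T cells | amount = 0.24 nM enzyme | buffer or medium = Tris/NaCl/DTT buffer, pH 7.5 | reagent = 10 nM SCFSkp2-Nedd8OG | compound = one concentration, 12.5 µM, 0.25% DMSO | times = 90 min reaction at room temperature | signal = FP | read-out basis = % inhibition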
Rpn11 block: Rpn11 (PSMD14) deubiquitinase inhibitors, primary screen, biochemical, fluorescence polarization, uHTS; inhibition, % at 20 µM; 26S proteasome non-ATPase regulatory subunit 14 (Homo sapiens), O00487; 360,000 compounds, 0.59% hits; AID 588493, 2011; human 26S proteasome, Ub4-pepOG fluorescence polarization; 20S core pre-blocked with epoxomicin;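 active means inhibition at 20 µM, scaled to each plate's controls, above about 33%, limit read from the data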
HNF4A DNA FP: change in binding of human HNF4A to DNA, primary screen, biochemical, fluorescence polarization, FITC-DNA | 1 h | Hepatocyte nuclear factor 4-alpha (Homo sapiens), P41235 | AID 1224865, 2016 | activity change, % at 10 µM | 360,000 compounds, 0.3% hits; in the data active means activity change above about 30%, passing the limit was not always enough
TPT1 inhibitor: Candida albicans TPT1 enzyme inhibitors, primary screen, biochemical, fluorescence polarization; tRNA 2'-phosphotransferase TPT1 (Candida albicans SC5314); inhibition, % at 5 µM; recombinant caTPT1, FP RNA substrate dephosphorylation; 300,000 compounds, 0.81% hits;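 active means inhibition above the mean of all tested compounds plus 3 SD, set per screening campaign, cut at about 24% in these data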;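 further: plate controls were DMSO alone for no effect and ferristatin control at 100 nM for full effect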
Rpn11 confirm: Rpn11 (PSMD14) deubiquitinase inhibitors, confirmation, biochemical, fluorescence polarization, single concentration; AID 602318, 2012; shares compounds with Rpn11 block; purified human 26S proteasome, Ub4-pepOG fluorescence polarization; proteasome pretreated with epoxomicin; 1,900 compounds, 29% hits; inhibition, % at 20 µM
MMP-2 counter-1: MMP-2 enzyme inhibition, confirmation, counter-screen for RPN11 inhibitor project, biochemical, fluorescence, single concentration. 1,900 compounds, 4% hits. shares compounds with Rpn11 block. recombinant MMP-2, FRET peptide cleavage fluorescence. AID 602330, 2012. inhibition, % at 20 µM;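 further: human MMP-2 activated beforehand with APMA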
Thrombin FP: bovine thrombin protease inhibition, confirmation, counter-screen for Rpn11 inhibitor project, biochemical, fluorescence polarization, single concentration; shares compounds with Rpn11 block; inhibition, % at 20 µM; bovine thrombin cleavage of Ub4-pepOG; 1,900 compounds, 13% hits;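 active means mean inhibition at least 40% at 20 µM, or signal 3 deviations below plate average, so some actives read negative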;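 further: plate controls were thrombin with DMSO for no effect and buffer wells lacking thrombin for full effect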
CSN5 deneddyl: Csn5 deneddylation inhibitors, confirmation, biochemical, fluorescence polarization, single concentration, SCF-Nedd8OG substrate; shares compounds with CSN inh; Csn5 deneddylation of SCF-Nedd8OG, 90 min; inhibition, % at 16.6 µM; 540 compounds, 62% hits; in the data active means inhibition above about 50%;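 further: 0% = DMSO with enzyme and 100% = no enzyme wells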
MMP-2 counter-2: MMP-2 protease inhibition counter-screen, confirmation, counter-screen for CSN deneddylation inhibitor project, biochemical, fluorescence, single concentration. 540 compounds, 33% hits. AID 720655, 2013. inhibition, % at 16.6 µM. shares compounds with CSN inh. recombinant MMP-2, FRET substrate fluorescence, 60 min;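 active means corrected plate-normalized z-score of 5 or more, or -5 or less, or inhibition of 15% or more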;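 further: plate controls were DMSO wells with enzyme for no effect and buffer wells lacking MMP-2 for full effect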
Thrombin counter: blocks bovine thrombin in a CSN deneddylation counter-screen | AID 720656 | shares compounds with CSN inh | bovine thrombin cleavage of Ub4-pepOG, fluorescence polarization | inhibition, % at 16.6 µM | 540 compounds, 49% hits;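 active means inhibition at or above a set limit, with a fluorescence interference ratio between 0.5 and a set maximum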
HNF4a DNA conf: change in HNF4A binding to DNA, retest, confirmation, biochemical, fluorescence polarization, FITC-DNA. shares compounds with HNF4A DNA FP. 1 h. activity change, % at 12.5 µM. 210 compounds, 99% hits. AID 1224897, 2016; call rule not given here
Numbers without * were called inactive; · = no result given; ! = a repeat was not active. Unless noted, no stated cut-off is given here; in the data, active means inhibition above about 40%; inactive means the rest.

SMILES	IDE inh	IDE cell activ	CSN inh	Rpn11 block	HNF4A DNA FP	TPT1 inhibitor	CSN5 deneddyl	MMP-2 counter-2	Thrombin counter	others
CN(C)[C@@H]1C(=O)C(C(N)=O)=C(O)[C@@]2(O)C(=O)C3=C(O)c4c(O)cccc4[C@@](C)(O)C3[C@H](O)C12 (stereo partly specified)	-1	-1	37*!	·	-57	-31	89*	9	13
CCCCN1C(=O)/C(=C/C=C/c2ccco2)C(=O)NC1=S	·	-1	89*	146*	38*	·	-60	-5	67*	Rpn11 confirm=155*;MMP-2 counter-1=47*;Thrombin FP=143*
O=c1c2ccccc2nc(-c2ccco2)n1-c1nccs1	3	-3	-2	50*	2	0	·	·	·	Rpn11 confirm=-12;MMP-2 counter-1=-28;Thrombin FP=-6
CC1=C(O)C(=O)C=C2C1=CC=C1C2(C)CCC2(C)C3CC(C)(C(=O)O)CCC3(C)CCC12C (stereo unspecified)	·	-17	42*	12	-7	·	·	10	-1
Cn1ncnc2c(=O)n(C)c(=O)nc1-2	-3	3	74*	17	112	3	-21	-7	-37
CCOC(=O)c1cc2c(cn1)[C@H](CCO)NC2	·	0	1	12	-2	·	·	·	·
O=c1[nH]c(=S)n(Cc2ccc(F)cc2)c(O)c1C=NCCCn1ccnc1	-4	9	-2	1	4	3	·	·	·
Cn1c(O)c(C=Nc2ccc(Br)cc2)c(=O)n(C)c1=O	4	0	3	5	-4	-3	·	·	·
Clc1cccc(N2Cc3cc(-c4ccccc4)ccc3-n3nncc3C2)c1	·	·	69*	8	-4	·	66*	14	25*
O=C1Nc2ccccc2/C1=C/c1nc2ccccc2c(=O)n1-c1ccc(O)cc1	-5	1	-1	-7	0	-1	·	·	·
NP(=O)(Nc1ccccc1)Nc1ccccc1	·	2	-5	8	-1	·	·	·	·

Assay outcomes: PubChem BioAssay, several laboratories
